These results are taken from ChEMBL document CHEMBL4513216, “Probing the Open Global Health Chemical Diversity Library for Multistage-Active Starting Points for Next-Generation Antimalarials” (ACS Infect Dis, 2020).

This data set in a line: Toxicity liver stage against HepG2, at 10uM. Conditions: human, HepG2-A16-CD81EGFP cells; read-out: INHIBITION
The data set is classed as cell-based. Details: test concentration 10 uM, cell line HepG2-A16-CD81EGFP. In short, it runs like this:
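Uninfected HepG2-A16-CD81EGFP cells, 3 × 10^3 per well, 1536-well, plated on prespotted compound at 10 μM final, parasite-free screening media added to match infected plates; puromycin 10 μM positive, DMSO 0.5% negative; run in parallel with 48 h PbLuc assay at 37 °C, 5% CO2; viability by CellTiter-Glo luminescence, normalized to controls.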
As for `CC(C)(C)c1coc([C@@H]2COCCN2Cc2cnc3ccccc3c2)n1`, the cytotoxicity at 10 µM was found to be 10.9%. Next, `O=C1CN(C(=O)OCc2ccccc2)CC(O)CN1Cc1ccco1` (configuration not stated): -9.92%; `COc1ccc2cnn(CC(=O)NCC3CCCO3)c(=O)c2c1OC` (configuration not stated): 4.81%. For `N#Cc1cccnc1OC1CCN(C(=O)c2cc(C3CC3)on2)CC1` the value was 0.253%. Next, `COc1ccc(CC(=O)Nc2c(C)nc(N3CCOCC3)nc2C)cc1`: 5.39%.

Regarding `CCSc1ccccc1C(=O)N1CCC(S(=O)(=O)c2nncn2C)CC1`, the cytotoxicity at 10 µM amounted to 0.595%. `CC(C)Nc1nc2c(c(NC3CC3)n1)CCN(C(=O)C1CCOC1)CC2` (configuration not stated): the cytotoxicity at 10 µM was -145%. On to `Cc1occc1C(=O)N1CCCn2cnc(CN3CCCC3=O)c2C1`, for which the cytotoxicity at 10 µM is 4.24%.

With `CCN(CC)CCN1CCO[C@H]2[C@@H](OCc3ccccn3)CC[C@@H]21`, the cytotoxicity at 10 µM was -7.66%. Next, `Cc1ccc(CN2CCOC3(CCCN(C(=O)c4ccco4)C3)C2)o1` (configuration not stated): -3.27%; `O=C1CCCN1CC1CN(C(=O)N2CCOCC2)Cc2nccn2C1` (configuration not stated): -1.05%. Consider `CCN(c1ccc(C(=O)NCCN2CCOCC2)cc1)S(=O)(=O)CC`, for which the cytotoxicity at 10 µM amounted to 6.89%.

For `COCCN1C[C@@H]2CN(C(=O)[C@H]3CCCO3)C[C@@H]2C1=O`, the cytotoxicity at 10 µM came to 5.82%. For `CCc1ccccc1NC(=O)CCc1cnn(C)c1` the value was 8.66%. For `CC(C)n1cc(N2CC(C(=O)N3CCN(C)CC3)CC2=O)cn1` (configuration not stated) the value was 1.44%; for `Fc1ccc(F)c(CN2CCC(c3cnccn3)CC2)c1`, -1.61%; for `CN1CCC2(Cc3ccccc3CN(C(=O)Cc3cccc(Cl)c3)C2)C1` (configuration not stated), 6.91%. On to `NC(=O)Nc1cccc(F)c1C(=O)NC1CCCC1`, for which the cytotoxicity at 10 µM is -8.64%. On to `Oc1cccc(CNCCC2CCCO2)c1` (configuration not stated), for which the cytotoxicity at 10 µM is 4.08%. Next, `Cc1nnc(CN(C)CCc2nc(-c3cccc(Cl)c3)no2)n1C`: 2.53%; `Cc1csc(N2CCN(Cc3ccccn3)CC2)n1`: 6.14%; `O=C(C1CCOC1)N1CCN(CC(F)(F)F)c2ccccc21` (configuration not stated): -5.74%.

In the case of `Cc1nn2cccnc2c1C(=O)NCc1ccccc1OC1CCC1`, the cytotoxicity at 10 µM was -46.4%.

On to `COc1ccc(N2CCC(NS(=O)(=O)N(C)C(C)C)CC2)cc1`, for which the cytotoxicity at 10 µM worked out at 6.62%. Regarding `COCCN(C)C(=O)NCCc1coc(-c2ccc(C)cc2)n1`, the cytotoxicity at 10 µM turned out to be 8.13%. Consider `Cc1cc(NC(=O)NC(C)CN2CCN(c3ccccc3)CC2)on1` (configuration not stated), for which the cytotoxicity at 10 µM was determined as 11.5%. Next, `FC(F)(F)Oc1ccc(CN2CCCC(n3cncn3)C2)cc1` (configuration not stated): -14.4%; `CC(=O)c1cccc(OC(C)C(=O)Nc2cnn(CCN(C)C)c2)c1` (configuration not stated): 3.45%. For the compound `Cc1ccc(C(NC(=O)CN2CCc3cncnc3C2)C2CC2)cc1` (configuration not stated), the cytotoxicity at 10 µM amounted to 9.31%.

On to `Cc1cc(C)c(CNC(=O)N2CCNC(=O)C2)c(=O)[nH]1`, for which the cytotoxicity at 10 µM is -0.535%. Next, `Cc1nc(-c2ccc(NCCc3ccc(O)cc3)nc2)[nH]c(=O)c1C`: 20.5%; `Cc1ccoc1CNC(C)c1nnc2n1CCCC2` (configuration not stated): -12.6%; `CCc1nc2n(n1)CCCC2Nc1nc(C(C)C)ns1` (configuration not stated): 3.88%. Next, `OCC1CCN(Cc2cc3c(cc2Br)OCCO3)CC1`: 6.84%; `CNC(=O)c1ccc(CNCc2ccc(SC)c(OC)c2)cc1`: 0.838%. For `CCN(CC(=O)N(C)C)C(=O)c1cc(-c2cccc(Cl)c2)no1` the value was 6.17%.

For `CC(=O)N1CCC(CCNC(C)c2cc(F)cc(F)c2)CC1` (configuration not stated), the cytotoxicity at 10 µM was -0.988%.

`Cc1nc2cc(C(=O)N(CCC#N)CCC#N)ccc2n1C`: the cytotoxicity at 10 µM is -3.91%.

Take `CCN(C)S(=O)(=O)NCC1(c2cccc(Br)c2)CC1`: the cytotoxicity at 10 µM was 10.7%. For the compound `N#CCCN1CCC(=Cc2ccccc2)CC1`, the cytotoxicity at 10 µM was -2.75%.

With `CCc1nonc1NC(=O)C(C)Oc1ccccc1F` (configuration not stated), the cytotoxicity at 10 µM came out at 12%.

For `Cc1nc(NC(=O)C2CCCN(C(N)=O)C2)sc1-c1ccccc1` (configuration not stated), the cytotoxicity at 10 µM is 9.31%. For the compound `CCc1cnc(N2CCN(Cc3ccncc3)CC2)s1`, the cytotoxicity at 10 µM is 40.8%. Next, `CC(C)c1nn(C)c(N(C)C)c1CNC1CCN(CC2CC2)CC1`: 8.96%; `Cc1ccc2c(c1)OCCCC2NC1CCN(C)CC1` (configuration not stated): 10.4%; `CC(C)(C)[S+]([O-])CCNC(=O)c1cccc2ncccc12` (configuration not stated): -45.1%. Next, `COc1cccc(CC2CCCN2CCCC#N)c1` (configuration not stated): -43.7%; `NC(=O)C(NC(=O)c1cc(Br)c[nH]1)c1ccccc1` (configuration not stated): 0.172%; `CC(C)(C)C(C#N)NC(=O)c1ccc(Oc2cccnc2)cc1` (configuration not stated): 5.21%. For `CN1Cc2ccccc2CC2(CCN(Cc3nccn3C)CC2)C1=O`, the cytotoxicity at 10 µM amounted to 7.81%. Next, `CCN(C(=O)c1nc2c(s1)CCCN2c1ccc(C)nn1)C(C)C`: 3.86%. `O=C(c1cscn1)N1CCC2(CC1)CN(c1ccccn1)CCO2`: the cytotoxicity at 10 µM is -71%. With `O=C(Cc1ccsc1)N1CCCC(CNS(=O)(=O)Cc2ccccc2)C1` (configuration not stated), the cytotoxicity at 10 µM came out at 4.24%. Next, `CSCCCN1C(=O)CC[C@H]2CN(Cc3ncc[nH]3)CC[C@H]21`: 7.4%; `CN(Cc1ccc(CCC(C)(C)O)cc1)CC1(CO)CC1`: -4.32%. Regarding `O=C(CC1C=CCC1)N1CCc2ncnc(NCc3ccon3)c2CC1` (configuration not stated), the cytotoxicity at 10 µM was 22.8%. As for `Cc1cc(C)c(C(=O)N2CCCC(C(=O)CCc3ccccc3)C2)cn1` (configuration not stated), the cytotoxicity at 10 µM is -7.12%. For `Cc1ccsc1CN(CCCC(F)(F)F)Cc1ccccn1` the value was 0.107%.

For `COc1ccc(Cn2cc(C(=O)N(C)Cc3ccn[nH]3)nn2)cc1`, the cytotoxicity at 10 µM was found to be 8.95%. As to `Fc1ccccc1-c1noc2c1CN(CCN1CCOCC1)CC2`, the cytotoxicity at 10 µM was found to be 0.0119%. For `O=C(NCCn1cccc1)C1CCCN(C2CCCC2)C1` (configuration not stated) the value was 0.301%; for `O=C1CCC2(CCCN(Cc3nnc(C4CC4)o3)C2)CN1CCO` (configuration not stated), 5.14%; for `CCn1c(CN(C)C)nnc1C1CCN(c2nccc(NC)n2)CC1`, 7.36%. As to `Cc1nccn1CCCN1CCCC(c2nccn2C)C1` (configuration not stated), the cytotoxicity at 10 µM was -10.3%. As for `O=C(NCc1csc(Cc2ccccc2)n1)C1NCCc2[nH]cnc21` (configuration not stated), the cytotoxicity at 10 µM was -4.32%. Next, `CCCN1CCC(Cc2noc(-c3cccnc3OC)n2)CC1`: -11.1%; `CCN1CC(CN(C)Cc2nc(-c3ccc(C)o3)oc2C)CC1=O` (configuration not stated): 5.88%. On to `Cc1ccc(OC2(C(=O)O)CCN(C(=O)CCc3ccco3)CC2)cn1`, for which the cytotoxicity at 10 µM turned out to be 1.33%.

With `CC(C)(C)c1ccn(C2(C(=O)O)CCN(c3ccnc(N)n3)CC2)n1`, the cytotoxicity at 10 µM turned out to be 3.63%.

Regarding `COc1ccc(N2CCN(C(=O)CCn3nccc3C)C(C)C2)cc1` (configuration not stated), the cytotoxicity at 10 µM amounted to 14.3%. For `CC(C)CN1CCN(C)C(CCO)C1` (configuration not stated) the value was 1.84%; for `CC(C)CC(=O)N1CCCCC(NC(=O)CCc2cccnc2)C1` (configuration not stated), -1.62%. For the compound `CSc1ncc(CN2CC(Oc3c(C)cccc3C)C2)cn1`, the cytotoxicity at 10 µM was 10.3%.

In the case of `CN1CCC(Cc2noc(-c3cccc4c3OCC4)n2)CC1`, the cytotoxicity at 10 µM was -4.71%. For `O=C1N(Cc2ccc(F)c(F)c2)CCCC1(O)CNCc1ncc[nH]1` (configuration not stated) the value was -4.27%; for `Cn1cc(-c2nc(CN3CCc4c(ncn4C)C3)cs2)cn1`, -6.54%. Next, `CCc1ocnc1C(=O)N1CCCC1c1noc(C2CC2)n1` (configuration not stated): -4.45%; `O=C(CCS(=O)(=O)c1ccccc1)N1CCCC(n2cccn2)C1` (configuration not stated): -14.7%; `CC(=O)N(Cc1noc(C)n1)C1CCN(Cc2ccncc2Cl)C1` (configuration not stated): 5.87%. Next, `Cc1cc(S(=O)(=O)NCc2cccc(C(=O)N3CCCC3)c2)c(C)s1`: 3.13%; `Cc1nc(CN2CCN(C(=O)c3sccc3C3CC3)CC2)cs1`: 3.61%. In the case of `COc1ccc(CN2CCCCC2c2n[nH]cc2-c2cc(C)no2)cc1` (configuration not stated), the cytotoxicity at 10 µM came to 20.8%.

With `CCn1c(CN2CCC(O)(c3ccc4c(c3)OCO4)CC2)cnc1SC`, the cytotoxicity at 10 µM stood at 6.96%. Next, `CO[C@H]1CN(Cc2cccc(C#N)c2)[C@@H]2COC[C@H]12`: -5.77%. Take `CN(C)CCN1C(=O)CCCC12CCCN(C(=O)c1cc[nH]n1)C2` (configuration not stated): the cytotoxicity at 10 µM was -0.225%.

Consider `CN1CCOCC2(CCCN(C(=O)c3ccccc3F)C2)C1` (configuration not stated), for which the cytotoxicity at 10 µM was -91.4%. Next, `O=C(N1CCOCC1)N1C[C@H]2CN(Cc3nccs3)C[C@H]2C1`: -80.8%.

For `CCO[C@H]1CO[C@@]2(CCCN(S(=O)(=O)c3cccnc3)C2)C1`, the cytotoxicity at 10 µM is -86.2%. Next, `Cc1nc(CN2CCCC3(CCN(c4cccnc4)C3=O)C2)cs1` (configuration not stated): 0.574%; `CC(C)Nc1nc2c(cc1C(=O)NCC1CC1)CCN(C)CC2`: -5.72%; `Cc1cnc(N2CCOCC3(CCN(c4ccccn4)C3)C2)nc1` (configuration not stated): 6.85%. Next, `CCN(C)c1ncnc2c1CCN(C(=O)Cc1ccccn1)CC2`: -3.26%; `c1cnc(N2CCN3C[C@H](Oc4cncnc4)C[C@H]3C2)nc1`: 7.97%. Next, `Cc1ccc(CN2CC[C@@H]3OCCN(S(C)(=O)=O)[C@H]3CC2)s1`: 3.91%. Regarding `O=C(CC1CC2(CCN(CC3CC3)CC2)c2ccccc21)NC1CCC1` (configuration not stated), the cytotoxicity at 10 µM is -4.63%. On to `CCn1cc2[nH]c(OC)c(CNC(=O)CCC3CCCC3)cc-2c1=O`, for which the cytotoxicity at 10 µM is -3.28%. For `COc1ccccc1-c1nnc2n1N=C(N)C(C#N)S2` (configuration not stated) the value was 1.5%.
